# Experimental data from ChEMBL document CHEMBL4689842, “EUbOPEN Chemogenomics Library wave 1” (2021).
# Several values for one entry are separate records, joined by “and”; a condition that tells them apart may be missing. Equal entries are not always repeated.
# Experiments:
# Format in all cases: toxicity, cell-based
# Fibroblast [1] = assay: Incucyte cell viability with human fibroblast; details: 10 µM, compound concentration 10 uM; also: filed as whole numbers so only -1 and 0 and 1 occur
# U2OS = assay: Incucyte cell viability with U2OS; details: human, 10 µM, compound concentration 10 uM; also: filed as whole numbers so only -1 and 0 and 1 occur
# HEK-293T [2] = assay: Incucyte cell viability with HEK293T; details: human, 10 µM, compound concentration 10 uM; also: filed as whole numbers so only -1 and 0 and 1 occur
# Fibroblast [3] = assay: Multiplex assay against human fibroblast; details: 10 µM, compound concentration 10 uM
# How it was run: (§1)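 Phenotypes for tubulin, mitochondrial mass and membrane permeability are expressed as per cents of healthy-nucleus cells. Cells were stained live at seeding with Hoechst33342, BioTracker Green Microtubule Cytoskeleton Dye, MitoTracker Red and Annexin V Alexa Fluor 680, then imaged after compound addition on a CQ1 microscope at 37°C and 5% CO2. Machine-learning gating in CellPathfinder separated Hoechst high-intensity objects from normal cells, divided normal cells by nuclear state (healthy, pyknosed, fragmented) and divided pyknosed cells into mitotic or apoptotic.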
# HEK-293T [4] = assay: Multiplex assay against HEK293T; details: human, 10 µM, compound concentration 10 uM; how it was run: as §1;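 as to Population Tubulin-Different-Phenotype (%): share of the cells with healthy nuclei that show this phenotype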
# [5] = 6 h, replicate number 1, timepoint 6 hours
# [6] = 12 h, replicate number 1, timepoint 12 hours
# [7] = 18 h, replicate number 1, timepoint 18 hours
# [8] = 24 h, replicate number 1, timepoint 24 hours
smiles,measurement,setting,value
C1=N/C2=N/c3ccc(OCCN4CCCC4)c(c3)COC/C=C\COCc3cccc(c3)C(=C1)N2,Growth Rate,Fibroblast [1]; [5],0
same,Growth Rate,Fibroblast [1]; [6],0
same,Growth Rate,Fibroblast [1]; [7],0
same,Growth Rate,Fibroblast [1]; [8],0
same,Growth Rate,"U2OS; 0 h, replicate number 1, timepoint 0 hours",0
same,Growth Rate,U2OS; [5],0
same,Growth Rate,U2OS; [6],0
same,Growth Rate,U2OS; [7],0
same,Growth Rate,U2OS; [8],0
same,Growth Rate,HEK-293T [2]; [5],0
same,Growth Rate,HEK-293T [2]; [6],0
same,Growth Rate,HEK-293T [2]; [7],0
same,Growth Rate,HEK-293T [2]; [8],0
same,Population Apoptotic (%),"Fibroblast [3]; 12 h, replicate 1",82% and 50% and 69%
same,Population Fragmented Nuclei (%),"Fibroblast [3]; 12 h, replicate 1",23% and 19% and 32%
same,Population Hoechst High Intensity Objects (%),"Fibroblast [3]; 12 h, replicate 1",13% and 8% and 12%
same,Population Membrane Permeable-Phenotype (%),"Fibroblast [3]; 12 h, replicate 1",0% and 2% and 3%
same,Population Mitotic Cells (%),"Fibroblast [3]; 12 h, replicate 1",17% and 49% and 30%
same,Population Normal (%),"Fibroblast [3]; 12 h, replicate 1",86% and 91% and 87%
same,Population Apoptotic (%),"Fibroblast [3]; 12 h, replicate 2",68% and 44% and 90%
same,Population Fragmented Nuclei (%),"Fibroblast [3]; 12 h, replicate 2",66% and 46% and 29%
same,Population Normal (%),"Fibroblast [3]; 12 h, replicate 2",60% and 68% and 89%
same,Population Pyknosed Nuclei (%),"Fibroblast [3]; 12 h, replicate 2",24% and 18% and 53%
same,Total Cell Count,"Fibroblast [3]; 12 h, replicate 2",108 and 72 and 71
same,Population Apoptotic (%),"Fibroblast [3]; 24 h, replicate 1",82% and 61% and 58%
same,Population Fragmented Nuclei (%),"Fibroblast [3]; 24 h, replicate 1",35% and 32% and 34%
same,Population Hoechst High Intensity Objects (%),"Fibroblast [3]; 24 h, replicate 1",15% and 6% and 13%
same,Population Mitotic Cells (%),"Fibroblast [3]; 24 h, replicate 1",17% and 38% and 41%
same,Population Normal (%),"Fibroblast [3]; 24 h, replicate 1",84% and 93% and 86%
same,Population Tubulin-Different-Phenotype (%),"Fibroblast [3]; 24 h, replicate 1",54% and 82%
same,Population Apoptotic (%),"Fibroblast [3]; 24 h, replicate 2",92% and 57% and 96%
same,Population Hoechst High Intensity Objects (%),"Fibroblast [3]; 24 h, replicate 2",37% and 28% and 32%
same,Population Normal (%),"Fibroblast [3]; 24 h, replicate 2",62% and 71% and 67%
same,Total Cell Count,"Fibroblast [3]; 24 h, replicate 2",98 and 77 and 69
same,Population Apoptotic (%),"Fibroblast [3]; 48 h, replicate 1",87%
same,Population Fragmented Nuclei (%),"Fibroblast [3]; 48 h, replicate 1",50%
same,Population Healthy Nuclei (%),"Fibroblast [3]; 48 h, replicate 1",24%
same,Population Hoechst High Intensity Objects (%),"Fibroblast [3]; 48 h, replicate 1",20%
same,Population Membrane Permeable-Phenotype (%),"Fibroblast [3]; 48 h, replicate 1",25%
same,Population Mitochondria Different-Phenotype (%),"Fibroblast [3]; 48 h, replicate 1",31%
same,Population Mitotic Cells (%),"Fibroblast [3]; 48 h, replicate 1",12%
same,Population Normal (%),"Fibroblast [3]; 48 h, replicate 1",79%
same,Population Pyknosed Nuclei (%),"Fibroblast [3]; 48 h, replicate 1",24%
same,Population Tubulin-Different-Phenotype (%),"Fibroblast [3]; 48 h, replicate 1",50%
same,Total Cell Count,"Fibroblast [3]; 48 h, replicate 1",82
same,Population Apoptotic (%),"Fibroblast [3]; 48 h, replicate 2",94%
same,Population Fragmented Nuclei (%),"Fibroblast [3]; 48 h, replicate 2",68%
same,Population Healthy Nuclei (%),"Fibroblast [3]; 48 h, replicate 2",5%
same,Population Hoechst High Intensity Objects (%),"Fibroblast [3]; 48 h, replicate 2",14%
same,Population Membrane Permeable-Phenotype (%),"Fibroblast [3]; 48 h, replicate 2",0%
same,Population Mitochondria Different-Phenotype (%),"Fibroblast [3]; 48 h, replicate 2",100%
same,Population Mitotic Cells (%),"Fibroblast [3]; 48 h, replicate 2",5%
same,Population Normal (%),"Fibroblast [3]; 48 h, replicate 2",85%
same,Population Pyknosed Nuclei (%),"Fibroblast [3]; 48 h, replicate 2",25%
same,Population Tubulin-Different-Phenotype (%),"Fibroblast [3]; 48 h, replicate 2",75%
same,Total Cell Count,"Fibroblast [3]; 48 h, replicate 2",78
same,Population Fragmented Nuclei (%),"HEK-293T [4]; 12 h, replicate 1",34% and 21% and 25%
same,Population Hoechst High Intensity Objects (%),"HEK-293T [4]; 12 h, replicate 1",26% and 14% and 21%
same,Population Membrane Permeable-Phenotype (%),"HEK-293T [4]; 12 h, replicate 1",14% and 13% and 0%
same,Population Normal (%),"HEK-293T [4]; 12 h, replicate 1",73% and 85% and 78%
same,Population Pyknosed Nuclei (%),"HEK-293T [4]; 12 h, replicate 1",52% and 47% and 73%
same,Total Cell Count,"HEK-293T [4]; 12 h, replicate 1",695 and 596 and 237
same,Population Membrane Permeable-Phenotype (%),"HEK-293T [4]; 12 h, replicate 2",4% and 5%
same,Population Mitochondria Different-Phenotype (%),"HEK-293T [4]; 12 h, replicate 2",89% and 81% and 50%
same,Population Normal (%),"HEK-293T [4]; 12 h, replicate 2",77% and 79% and 94%
same,Population Pyknosed Nuclei (%),"HEK-293T [4]; 12 h, replicate 2",54% and 88% and 38%
same,Population Tubulin-Different-Phenotype (%),"HEK-293T [4]; 12 h, replicate 2",82% and 72% and 94%
same,Population Apoptotic (%),"HEK-293T [4]; 24 h, replicate 1",87% and 58% and 29%
same,Population Fragmented Nuclei (%),"HEK-293T [4]; 24 h, replicate 1",30% and 38% and 21%
same,Population Hoechst High Intensity Objects (%),"HEK-293T [4]; 24 h, replicate 1",20% and 21% and 14%
same,Population Membrane Permeable-Phenotype (%),"HEK-293T [4]; 24 h, replicate 1",0% and 19% and 7%
same,Population Normal (%),"HEK-293T [4]; 24 h, replicate 1",79% and 78% and 85%
same,Population Pyknosed Nuclei (%),"HEK-293T [4]; 24 h, replicate 1",69% and 45% and 44%
same,Total Cell Count,"HEK-293T [4]; 24 h, replicate 1",253 and 698 and 607
